Assay [1] can be described thus: inhibitors of TNFa-induced NFkB p65 translocation, primary screen, imaging, HUVEC, MLSMR starter and 10KST1 sets (AID 438;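 active means inhibition above 20% together with a positive visual image hit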;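 further: compound added about 3h40 before a 20 min TNFalpha stimulation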;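 on inhibition: signal is the nuclear over cytoplasmic p65 intensity ratio per well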). The note with it: HUVEC TNFa-induced p65 nuclear translocation; cell count: measured here: nuclei count (cytotoxicity indicator), at 2.08 µM; inhibition: at 2 µM, stronger effect = higher value, 0% TNFa-plus-vehicle, 100% no-TNFa wells.
Assay [2] can be described thus: inhibitors of mutant huntingtin aggregation, primary screen, imaging, exon1htt(103Q)mCFP cells, high-content imaging (AID 483).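 Further: compound exposure lasted 3 days before fixation.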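 On nuclei count: percent of the per-plate median nuclei count of sample wells.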 The note with it: exon1htt(103Q)mCFP cell line, aggregate imaging, at 2 µM; inhibition of aggregation: stronger effect = higher value; nuclei count: measured here: cell count, toxicity.
Assay [3] is described as follows: inhibitors of E-selectin induction by TNFa, primary screen, imaging, HUVEC, immunofluorescence, MLSMR starter and 10KST1 sets (AID 487;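 active means visually confirmed hit in the image check and inhibition above 20%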;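 on inhibition: signal is fraction of cell area covered by stained E-selectin grains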;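 on nuclei count: 100% = median nuclei count of all wells on the same plate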). The settings on record: HUVEC TNFalpha-induced E-selectin immunofluorescence imaging, at 2 µM; inhibition: stronger effect = higher value; nuclei count: measured here: cell number, toxicity.
Assay [4] addresses Voltage-gated potassium channel subunit beta-2 (Rattus norvegicus) (UniProt P62483). Description: KvBeta enzyme negative modulators, primary screen, biochemical, NADPH fluorescence (AID 622;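 active means fluorescence slope higher than the sample average by over 3 SD, cut at about -0.22 in these data, passing the limit was not always enough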;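 further: slope of raw intensity against log time taken from 70 to 1610 s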). The note with it: recombinant KvBeta, 4-cyanobenzaldehyde reduction, at 10 µM, stronger effect = higher value.
The target is the same in assay [5]. In words: KvBeta positive modulators, primary screen, biochemical, NADPH fluorescence (AID 623;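 active means NADPH fluorescence slope more negative than the mean of all samples by about 3 SD, 99.7% confidence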;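 further: fluorescence intensity change per second fitted from 20 to 320 s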). The settings on record: Recombinant KvBeta, NADPH fluorescence decrease slope, 10 min; at 10 µM; stronger effect = lower value.
Assay [6] concerns the target Alpha-2C adrenergic receptor (Homo sapiens) (UniProt P18825). Description: modulators of alpha2C/GIRK thallium flux, primary screen, cell-based, HEK293 alpha2C/GIRK1/2 (AID 624;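 active means fluorescence slope after compound addition differing from the mean of all screened samples at 99.7% confidence, in either direction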;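 further: slope of fluorescence ratio to pre-addition baseline per second over 15 to 24 s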). The note with it: thallium flux BTC fluorescence, at 10 µM, actives lie on both sides.
Assay [7] is described as follows: inhibitors of larval lipid processing in zebrafish, primary screen, whole organism, PED6 fluorescence, gall bladder and intestine (AID 686;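 active means a full or partial loss of lipid-probe fluorescence in the fish gall bladder, intestine or both, judged by eye; inactive means no fluorescence loss, or compound toxic to the fish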;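 further: larvae 5 to 7 days old with five fish per well; signal comes from phospholipase A2 cleavage of quenched PED6 carried via bile; overnight exposure to compound and PED6 before scoring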). The note with it: Zebrafish larvae PED6 lipid processing, fluorescence scoring; screened at 20 µM (by protocol). Summed up:
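System: live zebrafish larvae aged 5-7 days, whole organism; measure: graded gall bladder and intestinal fluorescence inhibition per well; incubation: overnight exposure; reagent: ingested quenched lipid PED6 at 100 nM; signal: By-eye fluorescence microscopy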

Assay [8] is described as follows: inhibitors of Sendai virus-induced IRF3 signaling, primary screen, TLR/RLR signaling modifier project, cell-based, Sendai virus stimulus, luciferase, 10K MLSCN set (AID 602276;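 active means inhibition at or above 50% at 10 µM; inactive means inhibition below 50%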;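 further: firefly luciferase from ISG56 promoter only with Renilla not read in this screen; 0% = Sendai virus plus DMSO and 100% = medium plus DMSO without virus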). The note with it: HEK293 RL24 IRF3 luciferase reporter, at 10 µM, stronger effect = higher value. A general note: A reporter such as luciferase makes a cellular process visible.
The nature of assay [9]: inhibitors of poly I:C-induced TLR3 signaling, primary screen, cell-based, poly I:C stimulus, luciferase, 10K MLSCN set (AID 602277;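 active means inhibition of the reporter signal at or above 50%; inactive means inhibition below 50%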). The note with it: HEK293-TLR3 RL24 IRF3 luciferase reporter, at 10 µM, stronger effect = higher value.

The results in this text go back to PubChem BioAssay.

A word on the inhibition: it is the change of the read-out against control, counted positive when it falls.

Active and inactive are the calls of the source.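 How the source made its calls, unless noted: active means visual image review flags a hit and inhibition of aggregation exceeds 20%; inconclusive means visual hit but inhibition at or below 20%; inactive means no hit on visual image review.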

Chain of Voltage-gated potassium channel subunit beta-2 (Rattus norvegicus) (P62483 whole entry, looked up): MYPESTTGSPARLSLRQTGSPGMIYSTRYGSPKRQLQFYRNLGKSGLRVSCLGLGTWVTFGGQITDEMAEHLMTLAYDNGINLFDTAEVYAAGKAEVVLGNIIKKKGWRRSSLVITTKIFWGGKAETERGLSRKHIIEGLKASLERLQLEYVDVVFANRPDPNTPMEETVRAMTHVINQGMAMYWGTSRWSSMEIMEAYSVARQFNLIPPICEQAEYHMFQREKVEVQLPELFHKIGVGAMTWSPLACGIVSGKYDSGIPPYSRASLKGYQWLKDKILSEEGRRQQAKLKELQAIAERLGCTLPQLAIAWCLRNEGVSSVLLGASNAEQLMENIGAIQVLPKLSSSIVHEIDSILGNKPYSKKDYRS
Chain of Alpha-2C adrenergic receptor (Homo sapiens) (P18825 whole entry, looked up): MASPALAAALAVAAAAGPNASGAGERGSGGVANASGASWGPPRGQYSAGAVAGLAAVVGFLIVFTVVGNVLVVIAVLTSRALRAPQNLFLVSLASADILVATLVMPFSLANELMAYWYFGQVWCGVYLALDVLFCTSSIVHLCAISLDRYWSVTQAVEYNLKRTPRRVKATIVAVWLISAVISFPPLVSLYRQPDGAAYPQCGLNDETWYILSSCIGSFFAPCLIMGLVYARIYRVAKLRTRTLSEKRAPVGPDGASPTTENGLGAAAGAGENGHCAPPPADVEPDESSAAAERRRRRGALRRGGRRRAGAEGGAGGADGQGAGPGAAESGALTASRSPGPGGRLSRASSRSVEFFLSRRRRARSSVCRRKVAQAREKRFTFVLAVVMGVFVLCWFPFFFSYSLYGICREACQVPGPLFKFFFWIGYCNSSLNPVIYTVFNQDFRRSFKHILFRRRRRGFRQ

Consider `Cc1ccc(S(=O)(=O)N2CCN(C(=O)CSc3nc4ccccc4c(=O)[nH]3)CC2)c(C)c1`, for which the cell count in [1] is 541. The inhibition was -30.9% (inactive) in assay [1], -13.1% (inactive) in assay [3], 8.86% (inactive) in assay [8] and 4.21% (inactive) in assay [9]. Moreover, the inhibition of aggregation in assay [2] was -12.7% (inactive). The values for the nuclei count in assay [2] and in assay [3] were 113% and 130%, respectively. Moreover, the fluorescence slope in assay [4] is -0.331 (inactive). The NADPH fluorescence slope in assay [5] is 1.8e-05 (inactive). Moreover, in assay [6], the slope was 0.00493 (inactive). Moreover, the compound was called inactive in [7].

`CCc1nnc(NC(=O)CSc2nnc(-c3ccccc3OC)n2-c2ccccc2)s1`: the cell count in assay [1] was 276. Also, the inhibition was -6.9% (inactive) in assay [1], -163% (inactive) in assay [3], 11.4% (inactive) in assay [8] and 8.06% (inactive) in assay [9]. Further, the inhibition of aggregation in assay [2] was 14.1% (inactive). Also, the nuclei count in [2] is 146%; in assay [3], 128%. For the same compound, in assay [4], the fluorescence slope was -0.396 (inactive). Also, in assay [5], the NADPH fluorescence slope is -7.8e-05 (inactive). Also, the slope in [6] was 0.00574 (inactive). In addition, the call in assay [7] was inactive.

`Cc1cc(C)nc(-n2nc(C)cc2NC(=O)c2ccc(Br)o2)n1`: the cell count in [1] amounted to 442. The inhibition in assay [1] was -7.3% (inactive); in assay [3], 21.7% (inactive); in assay [8], -4.98% (inactive); in assay [9] it was 20.1% (inactive). The inhibition of aggregation in assay [2] is 18.7% (inactive). In addition, the nuclei count in assay [2] came out at 90.1%; in assay [3], 105%. In addition, the fluorescence slope in [4] was -0.374 (inactive). Moreover, the NADPH fluorescence slope in [5] was -5.8e-05 (inactive). Moreover, the slope in assay [6] is 0.00507 (inactive). Also, in assay [7], the call was inactive.

Take `COCCCN1C(=O)C(O)=C(C(C)=O)C1c1ccccn1` (stereo unspecified): in [1], the cell count amounted to 686. For the same compound, the inhibition in assay [1] was -1.7% (inactive); in [3] it was -38.3% (inactive); in assay [8], 12.4% (inactive); in [9] it was 14.4% (inactive). Besides, the inhibition of aggregation in [2] was -2% (inactive). For the same compound, the nuclei count in assay [2] and in [3] was 116% throughout. Besides, the fluorescence slope in assay [4] was -0.399 (inactive). Also, in assay [5], the NADPH fluorescence slope was -6.2e-05 (inactive). The slope in assay [6] is 0.00486 (inactive). In addition, the outcome in assay [7] is “active; weak signal in gallbladder only”.

For `CCN(CC)c1ccc(C(=O)n2cnc3ccccc32)cc1`, the cell count in assay [1] amounted to 461. For the same compound, the inhibition in assay [1] is 12.1% (inactive); in assay [3], -306% (inactive); in assay [8] it was 25.3% (inactive); in assay [9], -37.1% (inactive). For the same compound, the inhibition of aggregation in [2] is 7.1% (inactive). Besides, the nuclei count in assay [2] worked out at 95.4%; in assay [3], 128%. The fluorescence slope in assay [4] is -0.284 (inactive). In assay [5], the NADPH fluorescence slope is -3.9e-05 (inactive). In [6], the slope is 0.00386 (inactive). For the same compound, the result in assay [7] was inactive.

On to `COc1ccccc1N1CCN(C(=O)c2cc(-c3ccc(Cl)c(Cl)c3)on2)CC1`, for which the cell count in assay [1] was determined as 430. The inhibition in assay [1] was 5.1% (inactive); in [3] it was -17.9% (inactive); in [8], 1.29% (inactive); in assay [9], -2.55% (inactive). The inhibition of aggregation in [2] is -5.8% (inactive). Also, the nuclei count in [2] was 97.3%; in assay [3], 102%. The fluorescence slope in assay [4] is -0.407 (inactive). In addition, in assay [5], the NADPH fluorescence slope was -7.4e-05 (inactive). Besides, in assay [6], the slope was 0.00441 (inactive). Further, the compound was classed as inactive in assay [7].

With `COc1cc2c(cc1OC)C(/C(C#N)=N\O)=NC(C)(C)C2`, the cell count in assay [1] came out at 635. For the same compound, the inhibition in [1] is -39.6% (inactive); in [3] it was 33% (inactive); in assay [8], 13.5% (inactive); in assay [9], 13.6% (inactive). Further, the inhibition of aggregation in assay [2] was 2.8% (inactive). Further, the results for the nuclei count in assay [2] and in assay [3] were 107% and 96.2%, respectively. Also, the fluorescence slope in assay [4] is -0.432 (inactive). Further, the NADPH fluorescence slope in assay [5] was -2e-05 (inactive). In addition, the slope in assay [6] was 0.0058 (inactive). Moreover, in [7], the outcome was inactive.

In the case of `Cc1cc(C)cc(NC(=O)CN(C)S(=O)(=O)c2cnc[nH]2)c1`, the cell count in [1] was found to be 484. Besides, the inhibition in assay [1] was 8.7% (inactive); in [3], 0.4% (inactive); in assay [8], 1.14% (inactive); in assay [9], 2.32% (inactive). The inhibition of aggregation in [2] was -24% (inactive). Further, the nuclei count in assay [2] was 110%; in assay [3], 100%. The fluorescence slope in assay [4] is -0.406 (inactive). Besides, the NADPH fluorescence slope in assay [5] is -3.6e-05 (inactive). For the same compound, the slope in assay [6] was 0.00489 (inactive). In assay [7], the call was inactive.

In the case of `CCc1ccccc1N1C(=O)C2CC(C)=C(C)CC2C1=O` (stereo unspecified), the cell count in assay [1] is 500. Moreover, the inhibition was 5.5% (inactive) in [1], -355% (inactive) in assay [3], 10.5% (inactive) in [8] and 4.14% (inactive) in [9]. In addition, in assay [2], the inhibition of aggregation was 18.2% (inactive). In addition, the nuclei count in [2] worked out at 92.1%; in assay [3], 124%. The fluorescence slope in assay [4] was -0.368 (inactive). Moreover, the NADPH fluorescence slope in assay [5] was -5.9e-05 (inactive). The slope in assay [6] is 0.00511 (inactive). Besides, the call in assay [7] was inactive.

As to `COc1ccccc1OCc1nc2ccccc2[nH]1`, the cell count in assay [1] turned out to be 391. Also, the inhibition in [1] was 1.3% (inactive); in [3] it was 29.8% (inactive); in assay [8], -14.3% (inactive); in assay [9], -80.7% (inactive). The inhibition of aggregation in assay [2] is 19.9% (inactive). The nuclei count in assay [2] came out at 101%; in assay [3] it was 86.3%. Also, the fluorescence slope in assay [4] is -0.444 (inactive). Also, in [5], the NADPH fluorescence slope was -7e-05 (inactive). In [6], the slope is 0.0055 (inactive). The outcome in assay [7] was inactive.

On to `CCCn1nnc(NCc2ccc(OCc3cccs3)c(OC)c2)n1`, for which the cell count in assay [1] was 226. For the same compound, the inhibition in [1] was -5.8% (inactive); in assay [3], -51.4% (inactive); in assay [8] it was 8.88% (inactive); in [9], 6.19% (inactive). For the same compound, the inhibition of aggregation in assay [2] was 7.5% (inactive). Moreover, the nuclei count was 90% in assay [2] and 99% in assay [3]. Also, in assay [4], the fluorescence slope was -0.467 (inactive). Moreover, in assay [5], the NADPH fluorescence slope was -3.7e-05 (inactive). For the same compound, in [6], the slope was 0.00561 (inactive). Also, in [7], the compound was called inactive.

For `N#CC1=C(N)N2C(=C(C#N)C13CCCCC3)SC1CCCCC12O` (stereo unspecified), the cell count in assay [1] worked out at 322. In addition, the inhibition in [1] was 11.4% (inactive); in [3], -4.6% (inactive); in assay [8], 19% (inactive); in assay [9], 24.3% (inactive). The inhibition of aggregation in assay [2] was 3.6% (inactive). The nuclei count is 91.5% in assay [2] and 116% in assay [3]. Moreover, the fluorescence slope in [4] is -0.405 (inactive). Besides, in [5], the NADPH fluorescence slope was 1.2e-05 (inactive). Further, the slope in assay [6] was 0.00499 (inactive). Besides, the compound was called inactive in assay [7].

In the case of `O=C(CSc1ncn[nH]1)NC1CC2CCC1C2` (stereo unspecified), in assay [1], the cell count was 264. Moreover, the inhibition in assay [1] is -16.8% (inactive); in assay [3], 56.4% (inactive); in [8] it was 2.17% (inactive); in assay [9], 7.86% (inactive). In addition, in assay [2], the inhibition of aggregation was 17% (inactive). Besides, the nuclei count in assay [2] amounted to 80.8%; in [3], 53%. The fluorescence slope in [4] was -0.448 (inactive). In addition, the NADPH fluorescence slope in assay [5] was -3.5e-05 (inactive). Further, the slope in assay [6] was 0.00492 (inactive). Besides, the result in assay [7] was inactive.
